This is an account of results in ChEMBL document CHEMBL1149905, “A mutual prodrug ester of GABA and perphenazine exhibits antischizophrenic efficacy with diminished extrapyramidal effects” (J Med Chem, 2008).

For series [1], the system named is Rattus norvegicus. Nature of the series: Increase in prolactin level in Wistar rat plasma at 7.5 mg/kg, ip after 1 hr relative to control. Set-up: dose 7.5 mg/kg. The format is functional, organism-based. The essentials: (§1)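 Male Wistar rats (150–230 g), four per group, dosed ip in 1% lactic acid vehicle. Blood taken from the orbital vein under light ether anesthesia before dosing and 1 and 2 h after. EDTA plasma was separated at 1600g for 20 min and frozen at -78 °C. Prolactin was measured by double-antibody rat prolactin RIA, compared with vehicle and time 0 (t test).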

Series [2] relates to Rattus norvegicus. Nature of the series: Toxicity assessed as induction of cataleptic extrapyramidal symptoms in Wistar rat at 7.5 mg/kg, ip after 7 hrs by wall descending test. As to conditions: in vivo. The format is organism-based. Set-up: dose 7.5 mg/kg, route intraperitoneal. The essentials:
(§2)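 Rats (six/group) were injected ip with 5 mg/kg or 7.5 mg/kg of the parent drugs, or equimolar esters, in 1% lactic acid. Wall descending test: the time for a rat hanging on the cage wall to move its hind legs to the floor was recorded, with a 120 s maximum. Rats were tested every 30 min up to 420 min post-dose.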

In series [3] the test system is Rattus norvegicus. Nature of the series: Increase in prolactin level in Wistar rat plasma at 7.5 mg/kg, ip after 2 hrs relative to control. The format is functional, organism-based. Set-up: dose 7.5 mg/kg. The essentials: as §1
For series [4], the system named is Rattus norvegicus. The series can be described thus: Toxicity assessed as induction of cataleptic extrapyramidal symptoms in Wistar rat at 5 mg/kg, ip after 2 hrs by wall descending test. The format is organism-based. As to conditions: in vivo. On the set-up: dose 5 mg/kg, route intraperitoneal. The essentials:
as §2

Series [5] concerns Rattus norvegicus. Nature of the series: Reduction of D-amphetamine-induced hyperactivity in Wistar rat assessed as reduction of wall-climbing at 2.5 mg/kg, po. The format is functional, organism-based. On the set-up: dose 2.5 mg/kg. The essentials: (§3)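 Male Wistar rats (six/group) were dosed po with 1% lactic acid vehicle (two groups), 2.5 mg/kg or equimolar test agent, or GABA at 1 mg/kg. After 90 min, all groups except one vehicle group received D-amphetamine (2.0 mg/kg ip). Rats were placed singly in barrels, and after 30 min head movements and wall-climbing attempts over 120 s were counted double-blind.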

In series [6] the test system is Rattus norvegicus. Nature of the series: Increase in prolactin level in Wistar rat plasma at 7 to 28 mg/kg, po after 90 to 180 mins relative to control. The format is functional, organism-based. Summed up:
(§4)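 Five groups of male Wistar rats (4/group) were gavaged with 1% lactic acid vehicle, 5, 10 or 20 mg/kg, or equimolar 7, 14 or 28 mg/kg of the ester salt. Orbital-vein plasma was sampled under light ether at 0, 90 and 180 min and prolactin assayed by double-antibody RIA. Comparison was by t test against control and time 0.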

Series [7] has as its system Rattus norvegicus. Nature of the series: Reduction of cataleptic behavior in Wistar rat at 5 to 20 mg/kg, po by bar test. The format is functional, organism-based. Summed up: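 Rats were gavaged with 5, 10 or 20 mg/kg or equimolar doses, and catalepsy was scored 4 h post-dose; a time course was run at 5 and 10 mg/kg. Bar test: forelimbs rested on a 5.5 cm bar, and the time to descend to the surface was recorded. Rats were tested individually, hourly, with a 120 s cutoff.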

Series [8] has as its system Rattus norvegicus. Nature of the series: Reduction of D-amphetamine-induced hyperactivity in Wistar rat assessed as reduction of head movements at 2.5 mg/kg, po. On the set-up: dose 2.5 mg/kg. The format is functional, organism-based. Summed up:
as §3

The subject of series [9] is Rattus norvegicus. The series can be described thus: Increase in prolactin level in Wistar rat plasma at 5 to 20 mg/kg, po after 90 to 180 mins relative to control. The format is functional, organism-based. The essentials:
as §4

The test system of series [10] is Rattus norvegicus. Nature of the series: Increase in prolactin level in Wistar rat plasma at 5 mg/kg, ip after 2 hrs relative to control. Set-up: dose 5 mg/kg. The format is functional, organism-based. The essentials:
(§5)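 Male Wistar rats (150–230 g; four/group) received drug ip in 1% lactic acid, with a vehicle control group. Orbital-vein blood was taken under light ether anesthesia before dosing and at 1 and 2 h, collected into EDTA on ice. Plasma was spun at 1600g for 20 min and frozen at -78 °C. Prolactin was measured by double-antibody rat prolactin RIA. Comparison was by t test against control and time 0.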

Series [11] deals with Rattus norvegicus. Nature of the series: Increase in prolactin level in Wistar rat plasma at 5 mg/kg, ip after 1 hr relative to control. The format is functional, organism-based. On the set-up: dose 5 mg/kg. Summed up:
as §5

Series [12] relates to Rattus norvegicus. Nature of the series: Decrease in sedation in Wistar rat at 5 to 20 mg/kg, po. The format is functional, organism-based. Summed up: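 Male Wistar rats (150–230 g) were dosed by gavage. During catalepsy testing, sedation/alertness was recorded double-blind. The ip study used this scale: 0 active mobile; * calm and mobile; ** calm and immobile; *** ataxic and non-alert.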

Series [13] relates to Rattus norvegicus. The series can be described thus: Toxicity assessed as induction of cataleptic extrapyramidal symptoms in Wistar rat at 7.5 mg/kg, ip after 2 hrs by wall descending test. The format is organism-based. The settings on record: in vivo. Set-up: dose 7.5 mg/kg, route intraperitoneal. The essentials:
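Male Wistar rats (150–230 g), six per group, dosed ip in 1% lactic acid. Wall descending test: time for a rat hanging on the cage wall to move its hind legs and reach the floor, capped at 120 s. Rats were tested individually, every 30 min up to 420 min. Sedation was scored double-blind at the same time points.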

For series [14], the system named is Rattus norvegicus. Nature of the series: Inhibition of D-amphetamine-induced hyperactivity in Wistar rat at 2.5 mg/kg, po. Set-up: dose 2.5 mg/kg. The format is functional, organism-based. The essentials:
as §3

Series [15] has as its system Rattus norvegicus. The series can be described thus: Toxicity assessed as induction of cataleptic extrapyramidal symptoms in orally dosed Wistar rat by bar test. The settings on record: in vivo, po.

Calls of active or inactive are those of the source.

In the case of `Cl.NCCCC(=O)OCCN1CCN(CCCN2c3ccccc3Sc3ccc(C(F)(F)F)cc32)CC1`, the result in series [1] and in series [3] was Active. For the same compound, the Activity entry in series [2] is reported as “Non-toxic”.

Take `Cl.NCCCC(=O)OCCN1CCN(CCCN2c3ccccc3Sc3ccc(Cl)cc32)CC1` [BL-1020]: the Activity entry in series [4] is reported as “Non-toxic”. Besides, the outcome in series [5], in series [6], in series [7], in series [8], in series [9] and in series [10] was Active. For the same compound, the result in series [11] and in series [12] was Active.

Consider `OCCN1CCN(CCCN2c3ccccc3Sc3ccc(C(F)(F)F)cc32)CC1` [FLUPHENAZINE], for which, in series [13], the Activity entry is listed as “Toxic”. For the same compound, the outcome in series [1] and in [3] was Active.

Take `OCCN1CCN(CCCN2c3ccccc3Sc3ccc(Cl)cc32)CC1` [PERPHENAZINE]: the Activity result in [4] was “Toxic”; in series [15] it was “Dose-dependent effect”. Also, the outcome in series [14], in series [10] and in series [11] was Active.
